The record followed here is ChEMBL document CHEMBL3745688, “Discovery of novel hybrids of diaryl-1,2,4-triazoles and caffeic acid as dual inhibitors of cyclooxygenase-2 and 5-lipoxygenase for cancer therapy” (Eur J Med Chem, 2016).

Where only a bound is given, the exact number is not on record here.

Assay [1] has as its target T1, Prostaglandin G/H synthase 2 (Rattus norvegicus, UniProt P35355).
T1 sequence (P35355 whole entry): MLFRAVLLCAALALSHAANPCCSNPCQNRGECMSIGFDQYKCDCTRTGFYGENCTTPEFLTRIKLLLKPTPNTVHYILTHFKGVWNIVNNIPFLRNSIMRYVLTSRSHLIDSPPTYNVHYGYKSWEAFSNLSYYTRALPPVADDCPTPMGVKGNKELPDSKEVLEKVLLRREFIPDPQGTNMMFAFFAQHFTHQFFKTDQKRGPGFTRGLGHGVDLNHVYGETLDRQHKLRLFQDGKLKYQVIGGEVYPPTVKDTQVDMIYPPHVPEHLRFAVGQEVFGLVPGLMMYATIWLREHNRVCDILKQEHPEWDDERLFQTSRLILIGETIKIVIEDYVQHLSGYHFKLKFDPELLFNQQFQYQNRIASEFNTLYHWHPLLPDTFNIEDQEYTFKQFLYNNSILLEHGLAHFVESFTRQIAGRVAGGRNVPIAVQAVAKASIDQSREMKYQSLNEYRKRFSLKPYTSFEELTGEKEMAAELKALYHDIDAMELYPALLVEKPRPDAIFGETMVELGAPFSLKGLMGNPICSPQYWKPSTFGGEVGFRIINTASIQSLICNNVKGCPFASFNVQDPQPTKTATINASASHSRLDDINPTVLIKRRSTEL
The experiment in a line: Inhibition of COX2 in rat abdominal macrophages assessed as PGE2 production pretreated for 30 mins followed by addition of 10 uM arachidonic acid as substrate for 20 mins by EIA.

The target in assay [2] is T2, Polyunsaturated fatty acid 5-lipoxygenase (Rattus norvegicus, UniProt P12527).
T2 sequence (P12527 whole entry): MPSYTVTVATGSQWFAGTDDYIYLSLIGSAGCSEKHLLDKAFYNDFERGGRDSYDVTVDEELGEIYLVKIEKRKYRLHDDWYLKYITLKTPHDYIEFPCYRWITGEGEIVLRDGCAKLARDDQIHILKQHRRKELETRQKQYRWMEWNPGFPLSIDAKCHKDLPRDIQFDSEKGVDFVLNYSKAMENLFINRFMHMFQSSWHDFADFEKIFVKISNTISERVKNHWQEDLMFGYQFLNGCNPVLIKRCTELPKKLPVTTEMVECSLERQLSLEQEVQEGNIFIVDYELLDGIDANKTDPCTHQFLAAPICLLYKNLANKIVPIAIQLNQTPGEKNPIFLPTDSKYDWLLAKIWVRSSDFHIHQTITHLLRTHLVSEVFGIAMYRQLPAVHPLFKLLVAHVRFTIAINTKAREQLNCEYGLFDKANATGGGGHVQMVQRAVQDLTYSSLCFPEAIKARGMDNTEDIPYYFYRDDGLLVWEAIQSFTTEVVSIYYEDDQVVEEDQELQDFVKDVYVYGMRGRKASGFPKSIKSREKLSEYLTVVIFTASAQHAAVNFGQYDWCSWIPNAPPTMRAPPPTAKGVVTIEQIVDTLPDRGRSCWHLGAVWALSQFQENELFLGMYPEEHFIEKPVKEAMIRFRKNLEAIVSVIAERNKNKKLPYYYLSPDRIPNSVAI
The experiment in a line: Inhibition of 5-LOX in Sprague-Dawley rat leukocytes assessed as A23187 stimulated LTB4 production pretreated for 30 mins followed by addition of A23187 for 30 mins by EIA. It is filed as cell-based. The gist of the method:
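Rat peritoneal leukocytes collected from Sprague-Dawley rats primed i.p. with 0.2% glycogen (20 mL/kg). Cells in Hanks solution plated at 1.0×10^6/well and held 10 min at 37 °C. Pretreated 30 min with L-cysteine (10 mM), indomethacin (1 mg/L) and compound or DMSO. A23187 added for 30 min. LTB4 in the clarified supernatant measured by EIA; % inhibition from OD; IC50 by Bliss method.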

For another assay, the system named is A549. The experiment in a line: Antiproliferative activity against human A549 cells after 72 hrs by MTT assay. The following applies: A549, 72 h. The class given is functional, cell-based. The gist of the method:
(§1)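 Cells seeded at 5×10^4/well, grown 24 h at 37 °C in 5% CO₂, then exposed to compounds dissolved in DMSO at a range of concentrations for 72 h. MTT (5 mg/mL in PBS) added for 4 h, then OD read at 570 nm. IC50 taken from dose-response curves, mean ± S.D. of three independent experiments.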
For orientation: Formazan colour is commonly taken as a measure of viable cells.

Assay [3] is described as follows: Antiproliferative activity against human Caco2 cells after 72 hrs by MTT assay. It is filed as functional, cell-based. The following applies: Caco-2, 72 h. The gist of the method:
as §1

The nature of assay [4]: Antiproliferative activity against human PC3 cells after 72 hrs by MTT assay. The class given is functional, cell-based. As to conditions: PC-3, 72 h. The gist of the method: as §1
Assay [5] is described as follows: Antiproliferative activity against mouse B16F10 cells after 72 hrs by MTT assay. The class given is functional, cell-based. As to conditions: B16-F10, 72 h. The gist of the method: as §1

Usually IC50 stands for the concentration at which inhibition is half-maximal. In the case of `CC(=O)Oc1ccc(/C=C/C(=O)OCCSc2nc(-c3ccc(S(C)(=O)=O)cc3)n(-c3ccccc3)n2)cc1OC(C)=O`, the IC50 in assay [1] turned out to be 0.92 µM; in assay [2], 1.21 µM.

On to `CC(=O)Oc1ccc(/C=C/C(=O)OCCCSc2nc(-c3ccc(S(N)(=O)=O)cc3)n(-c3ccccc3)n2)cc1OC(C)=O`, for which the IC50 in assay [1] was determined as 0.91 µM; in assay [2] it was 1.07 µM.

On to `COc1cc(/C=C/C(=O)OCCSc2nc(-c3ccc(S(C)(=O)=O)cc3)n(-c3ccc(F)cc3)n2)ccc1OC(C)=O`, for which the IC50 in assay [1] was 0.24 µM; in assay [2], 0.92 µM; with A549 it was 9.61 µM; in assay [3] it was 10.8 µM; in assay [4] it was 12.8 µM; in assay [5], 11.2 µM.

For the molecule `CC(=O)Oc1ccc(/C=C/C(=O)NCCSc2nc(-c3ccc(S(N)(=O)=O)cc3)n(-c3ccc(Br)cc3)n2)cc1OC(C)=O`, the IC50 in assay [1] was determined as 0.18 µM; in assay [2], 0.99 µM; in the assay on A549 it was 18.7 µM; in assay [3], 16.7 µM; in assay [4], 17 µM; in assay [5], 15.2 µM.

As for `CC(=O)Oc1ccc(/C=C/C(=O)NCCCSc2nc(-c3ccc(S(N)(=O)=O)cc3)n(-c3ccccc3)n2)cc1OC(C)=O`, the IC50 was 0.63 µM in assay [1]; 0.97 µM in assay [2]; 32.7 µM with A549; 31 µM in assay [3]; 35.2 µM in assay [4]; 29.1 µM in assay [5].

`COc1cc(/C=C/C(=O)OCCSc2nc(-c3ccc(S(C)(=O)=O)cc3)n(-c3ccc(C(F)(F)F)cc3)n2)ccc1OC(C)=O`: the IC50 amounted to 0.23 µM in assay [1]; 0.92 µM in assay [2]; 9.65 µM with A549; 10.8 µM in assay [3]; 9.81 µM in assay [4]; 10.5 µM in assay [5].

As for `CC(=O)Oc1ccc(/C=C/C(=O)OCCCSc2nc(-c3ccc(S(N)(=O)=O)cc3)n(-c3ccc(F)cc3)n2)cc1OC(C)=O`, the IC50 in assay [1] was 0.36 µM; in assay [2] it was 1.03 µM; in the assay with A549 it was 9.92 µM; in assay [3], 11.5 µM; in assay [4], 10.5 µM; in assay [5] it was 10.9 µM.

`CC(=O)Oc1ccc(/C=C/C(=O)OCCSc2nc(-c3ccc(S(N)(=O)=O)cc3)n(-c3ccc(Br)cc3)n2)cc1OC(C)=O`: the IC50 in assay [1] is 0.31 µM; in assay [2] it was 1.05 µM.

For the molecule `CC(=O)Oc1ccc(/C=C/C(=O)NCCCSc2nc(-c3ccc(S(C)(=O)=O)cc3)n(-c3ccc(F)cc3)n2)cc1OC(C)=O`, the IC50 in assay [1] is 0.17 µM; in assay [2], 0.98 µM; in the assay with A549 it was 21.8 µM; in assay [3], 20.8 µM; in assay [4] it was 17.6 µM; in assay [5] it was 15.2 µM.

On to `COc1cc(/C=C/C(=O)OCCSc2nc(-c3ccc(S(C)(=O)=O)cc3)n(-c3ccccc3)n2)ccc1O`, for which the concentration for half-maximal inhibition (IC50) in assay [1] came to 0.58 µM; in assay [2] it was 0.84 µM.

On to `O=C(O)/C=C/c1ccc(O)c(O)c1` [CAFFEIC ACID], for which the IC50 (with A549; in assay [3]; in assay [4]; in assay [5]) was over 100 µM each time.

Regarding `CS(=O)(=O)c1ccc(-c2nc(SCCOC(=O)/C=C/c3ccc(O)c(O)c3)nn2-c2ccccc2)cc1`, the half-maximal inhibitory concentration (IC50) in assay [1] stood at 0.67 µM; in assay [2] it was 0.85 µM; with A549, 13.8 µM; in assay [3], 14.8 µM; in assay [4], 14.6 µM; in assay [5], 15 µM.

For `COc1cc(/C=C/C(=O)OCCSc2nc(-c3ccc(S(C)(=O)=O)cc3)n(-c3ccc(Br)cc3)n2)ccc1OC(C)=O`, the IC50 in assay [1] amounted to 0.29 µM; in assay [2], 0.94 µM; in the assay with A549 it was 11.1 µM; in assay [3], 12.1 µM; in assay [4] it was 13.1 µM; in assay [5], 12.4 µM.

In the case of `CC(=O)Oc1ccc(/C=C/C(=O)OCCSc2nc(-c3ccc(S(C)(=O)=O)cc3)n(-c3ccc(C(F)(F)F)cc3)n2)cc1OC(C)=O`, the IC50 turned out to be 0.19 µM in assay [1]; 1.06 µM in assay [2]; 10.2 µM in the assay with A549; 11.3 µM in assay [3]; 14.5 µM in assay [4]; 11.5 µM in assay [5].

In the case of `CC(=O)Oc1ccc(/C=C/C(=O)NCCCSc2nc(-c3ccc(S(C)(=O)=O)cc3)n(-c3ccc(Br)cc3)n2)cc1OC(C)=O`, the IC50 in assay [1] was 0.24 µM; in assay [2] it was 0.99 µM; in the assay on A549 it was 23.3 µM; in assay [3], 26.1 µM; in assay [4] it was 23.9 µM; in assay [5], 16.4 µM.

Turning to `CC(=O)Oc1ccc(/C=C/C(=O)OCCSc2nc(-c3ccc(S(N)(=O)=O)cc3)n(-c3ccccc3)n2)cc1OC(C)=O`, the IC50 in assay [1] turned out to be 0.85 µM; in assay [2], 1.11 µM.

With `CS(=O)(=O)c1ccc(-c2nc(SCCCOC(=O)/C=C/c3ccc(O)c(O)c3)nn2-c2ccc(Br)cc2)cc1`, the IC50 was determined as 0.37 µM in assay [1]; 0.79 µM in assay [2]; 11.2 µM in the assay on A549; 12.4 µM in assay [3]; 12.3 µM in assay [4]; 13.1 µM in assay [5].

Take `O=C(/C=C/c1ccc(O)c(O)c1)OCCc1ccccc1` [CAFFEIC ACID PHENETHYL ESTER]: the IC50 in the assay on A549 amounted to 9.72 µM; in assay [3], 11.3 µM; in assay [4], 10.2 µM; in assay [5], 10.7 µM.

Turning to `NS(=O)(=O)c1ccc(-c2nc(SCCOC(=O)/C=C/c3ccc(O)c(O)c3)nn2-c2ccccc2)cc1`, the IC50 is 0.62 µM in assay [1]; 0.8 µM in assay [2]; 14.1 µM with A549; 15 µM in assay [3]; 15 µM in assay [4]; 15 µM in assay [5].

For `NS(=O)(=O)c1ccc(-c2nc(SCCCOC(=O)/C=C/c3ccc(O)c(O)c3)nn2-c2ccccc2)cc1`, the IC50 worked out at 0.64 µM in assay [1] and 0.77 µM in assay [2].

Turning to `NS(=O)(=O)c1ccc(-c2nc(SCCOC(=O)/C=C/c3ccccc3)nn2-c2ccc(Br)cc2)cc1`, the IC50 in assay [1] came to 0.67 µM; in assay [2], 1.28 µM; in the assay with A549, 19.7 µM; in assay [3], 20.9 µM; in assay [4], 20.1 µM; in assay [5] it was 21.2 µM.

In the case of `COc1cc(/C=C/C(=O)OCCSc2nc(-c3ccc(S(C)(=O)=O)cc3)n(-c3ccc(C)cc3)n2)ccc1OC(C)=O`, the IC50 in assay [1] is 0.87 µM; in assay [2], 0.98 µM; in the assay with A549, 15 µM; in assay [3] it was 14.1 µM; in assay [4], 15.5 µM; in assay [5] it was 15.3 µM.

In the case of `COc1cc(/C=C/C(=O)OCCSc2nc(-c3ccc(S(C)(=O)=O)cc3)n(-c3ccccc3)n2)ccc1OC(C)=O`, the 50% inhibitory concentration (IC50) in assay [1] came out at 0.62 µM; in assay [2] it was 0.96 µM.

`CC(=O)Oc1ccc(/C=C/C(=O)NCCSc2nc(-c3ccc(S(C)(=O)=O)cc3)n(-c3ccc(F)cc3)n2)cc1OC(C)=O`: the IC50 in assay [1] worked out at 0.16 µM; in assay [2], 0.95 µM; in the assay with A549 it was 17 µM; in assay [3], 15.1 µM; in assay [4] it was 18 µM; in assay [5], 14.6 µM.

On to `CC(=O)Oc1ccc(/C=C/C(=O)OCCSc2nc(-c3ccc(S(N)(=O)=O)cc3)n(-c3ccc(F)cc3)n2)cc1OC(C)=O`, for which the IC50 was found to be 0.39 µM in assay [1]; 1.06 µM in assay [2]; 12 µM in the assay with A549; 11 µM in assay [3]; 9.84 µM in assay [4]; 11 µM in assay [5].
